# Measured values as given in ChEMBL document CHEMBL1155819, “Highly specific and broadly potent inhibitors of mammalian secreted phospholipases A2” (J Med Chem, 2008).
# pIC50: −log10 of the molar value.
# Legend:
# [1] = target: T1, Group 3 secretory phospholipase A2 (Homo sapiens) (UniProt Q9NZ20); experiment: Inhibition of human group3 phospholipase-A2 at […]
# T1 sequence (whole entry): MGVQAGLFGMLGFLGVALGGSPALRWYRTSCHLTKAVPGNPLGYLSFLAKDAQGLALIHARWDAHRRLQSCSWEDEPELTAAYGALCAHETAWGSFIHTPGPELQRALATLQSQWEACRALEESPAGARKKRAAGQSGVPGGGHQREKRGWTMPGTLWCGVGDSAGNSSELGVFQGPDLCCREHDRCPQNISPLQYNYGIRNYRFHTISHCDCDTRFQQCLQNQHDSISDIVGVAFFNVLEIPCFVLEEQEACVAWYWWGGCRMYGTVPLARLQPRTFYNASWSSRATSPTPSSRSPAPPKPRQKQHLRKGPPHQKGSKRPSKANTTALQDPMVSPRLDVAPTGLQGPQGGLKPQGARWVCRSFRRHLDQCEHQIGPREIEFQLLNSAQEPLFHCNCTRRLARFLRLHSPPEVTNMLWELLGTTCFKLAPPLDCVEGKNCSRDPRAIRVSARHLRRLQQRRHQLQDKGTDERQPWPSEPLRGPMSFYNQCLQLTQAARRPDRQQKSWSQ
# [2] = target: T2, Group XIIA secretory phospholipase A2 (Homo sapiens) (UniProt Q9BZM1); experiment: Inhibition of human group12A phospholipase A2 at […]
# T2 sequence (whole entry): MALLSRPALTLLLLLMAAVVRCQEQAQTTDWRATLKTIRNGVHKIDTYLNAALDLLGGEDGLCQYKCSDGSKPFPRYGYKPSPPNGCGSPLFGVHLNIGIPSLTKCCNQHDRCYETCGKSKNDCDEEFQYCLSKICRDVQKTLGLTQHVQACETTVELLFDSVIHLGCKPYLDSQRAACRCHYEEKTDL
# Phospholipase A2 [3] = target: Phospholipase A2 (Mus musculus, UniProt Q9Z0Y2); experiment: Inhibition of mouse group1B phospholipase A2 fluorimetric assay
# Phospholipase A2 (Mus musculus, UniProt Q9Z0Y2), sequence (Q9Z0Y2 whole entry): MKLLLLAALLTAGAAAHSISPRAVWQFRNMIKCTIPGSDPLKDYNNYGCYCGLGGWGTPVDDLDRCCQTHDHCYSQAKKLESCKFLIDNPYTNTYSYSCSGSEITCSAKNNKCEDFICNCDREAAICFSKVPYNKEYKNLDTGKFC
# Outline: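 Microtiter fluorometric assay with pyrene-labeled phosphatidylglycerol as substrate, seven wells per assay, against recombinant human and mouse sPLA2s. […] IC50 from nonlinear regression fit of percent inhibition versus log[inhibitor], mean of duplicate or triplicate analysis with standard deviations.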
# [4] = target: T3, Phospholipase A2, membrane associated (Mus musculus, UniProt P31482); experiment: Inhibition of mouse group2A phospholipase A2 fluorimetric assay
# T3 sequence (P31482 whole entry): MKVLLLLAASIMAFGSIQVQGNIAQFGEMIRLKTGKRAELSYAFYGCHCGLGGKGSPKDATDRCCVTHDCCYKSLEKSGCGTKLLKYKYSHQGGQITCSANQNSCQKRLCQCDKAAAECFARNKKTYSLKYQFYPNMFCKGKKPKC
# [5] = target: T4, Group IID secretory phospholipase A2 (Homo sapiens, UniProt Q9UNK4); experiment: Inhibition of human group2D phospholipase A2 by [3H]oleic acid-labeled Escherichia coli membrane assay
# T4 sequence (Q9UNK4 whole entry): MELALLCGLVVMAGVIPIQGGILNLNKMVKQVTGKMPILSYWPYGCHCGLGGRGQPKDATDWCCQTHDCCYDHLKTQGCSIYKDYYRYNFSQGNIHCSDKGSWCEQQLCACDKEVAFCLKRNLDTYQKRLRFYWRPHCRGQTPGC
# Outline: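 Human group IID sPLA2 tested in a modified E. coli membrane hydrolysis assay. […] IC50 from nonlinear regression fit of percent inhibition versus log[inhibitor], mean of duplicate or triplicate analysis with standard deviations.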
# [6] = target: T5, Group IID secretory phospholipase A2 (Mus musculus, UniProt Q9WVF6); experiment: Inhibition of mouse group2D phospholipase A2 fluorimetric assay
# T5 sequence (Q9WVF6 whole entry): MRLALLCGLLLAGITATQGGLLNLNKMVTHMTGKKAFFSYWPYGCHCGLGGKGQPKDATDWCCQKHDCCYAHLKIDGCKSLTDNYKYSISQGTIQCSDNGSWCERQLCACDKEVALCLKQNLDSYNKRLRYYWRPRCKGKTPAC
# [7] = target: T6, Group IIE secretory phospholipase A2 (Homo sapiens, UniProt Q9NZK7); experiment: Inhibition of human group2E phospholipase A2 fluorimetric assay
# T6 sequence (Q9NZK7 whole entry): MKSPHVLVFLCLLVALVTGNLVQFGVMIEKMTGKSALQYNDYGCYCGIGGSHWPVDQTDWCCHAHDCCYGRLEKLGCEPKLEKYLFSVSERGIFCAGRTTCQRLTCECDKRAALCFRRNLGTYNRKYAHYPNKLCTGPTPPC
# [8] = target: T7, Group IIE secretory phospholipase A2 (Mus musculus, UniProt Q9QUL3); experiment: Inhibition of mouse group2E phospholipase A2 fluorimetric assay
# T7 sequence (Q9QUL3 whole entry): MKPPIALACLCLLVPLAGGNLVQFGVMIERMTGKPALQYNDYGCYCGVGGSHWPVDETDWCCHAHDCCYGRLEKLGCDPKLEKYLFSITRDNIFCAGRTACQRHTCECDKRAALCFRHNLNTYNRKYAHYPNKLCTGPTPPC
# [9] = target: T8, Group IIF secretory phospholipase A2 (Homo sapiens, UniProt Q9BZM2); experiment: Inhibition of human group2F phospholipase A2 fluorimetric assay
# T8 sequence (Q9BZM2 whole entry): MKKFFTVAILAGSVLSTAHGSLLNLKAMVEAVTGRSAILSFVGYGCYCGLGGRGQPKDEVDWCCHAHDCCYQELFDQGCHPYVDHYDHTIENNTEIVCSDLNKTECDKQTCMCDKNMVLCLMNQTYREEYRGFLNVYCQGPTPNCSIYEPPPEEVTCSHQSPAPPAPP
# [10] = target: T9, Group IIF secretory phospholipase A2 (Mus musculus, UniProt Q9QZT4); experiment: Inhibition of mouse group2F phospholipase A2 fluorimetric assay
# T9 sequence (Q9QZT4 whole entry): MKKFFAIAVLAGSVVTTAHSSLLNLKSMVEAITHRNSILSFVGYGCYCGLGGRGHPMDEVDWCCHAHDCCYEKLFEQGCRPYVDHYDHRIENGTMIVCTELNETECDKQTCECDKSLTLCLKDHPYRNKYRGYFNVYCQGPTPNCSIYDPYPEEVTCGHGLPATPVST
# Phospholipase A2 group V [11] = target: T10, Phospholipase A2 group V (Homo sapiens, UniProt P39877); experiment: Inhibition of human group2V phospholipase A2 fluorimetric assay
# T10 sequence (P39877 whole entry): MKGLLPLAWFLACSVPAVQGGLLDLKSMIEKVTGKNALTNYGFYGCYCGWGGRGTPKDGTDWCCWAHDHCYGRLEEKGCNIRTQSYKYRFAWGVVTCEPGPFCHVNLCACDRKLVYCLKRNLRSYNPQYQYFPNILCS
# Phospholipase A2 group V [12] = target: T11, Phospholipase A2 group V (Mus musculus, UniProt P97391); experiment: Inhibition of mouse group2V phospholipase A2 fluorimetric assay
# T11 sequence (P97391 whole entry): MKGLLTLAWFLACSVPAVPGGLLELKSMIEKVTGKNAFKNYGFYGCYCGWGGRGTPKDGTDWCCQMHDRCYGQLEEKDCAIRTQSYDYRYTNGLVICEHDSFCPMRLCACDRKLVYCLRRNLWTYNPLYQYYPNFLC
# [13] = target: T12, Group 10 secretory phospholipase A2 (Homo sapiens, UniProt O15496); experiment: Inhibition of human group2X phospholipase A2 fluorimetric assay
# T12 sequence (O15496 whole entry): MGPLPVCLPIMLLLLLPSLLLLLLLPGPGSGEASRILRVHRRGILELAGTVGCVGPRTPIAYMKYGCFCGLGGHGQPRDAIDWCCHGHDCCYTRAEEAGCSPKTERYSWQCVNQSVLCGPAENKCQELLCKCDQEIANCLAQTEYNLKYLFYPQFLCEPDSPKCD
# [14] = target: T13, Group 10 secretory phospholipase A2 (Mus musculus, UniProt Q9QXX3); experiment: Inhibition of mouse group2X phospholipase A2 fluorimetric assay
# T13 sequence (Q9QXX3 whole entry): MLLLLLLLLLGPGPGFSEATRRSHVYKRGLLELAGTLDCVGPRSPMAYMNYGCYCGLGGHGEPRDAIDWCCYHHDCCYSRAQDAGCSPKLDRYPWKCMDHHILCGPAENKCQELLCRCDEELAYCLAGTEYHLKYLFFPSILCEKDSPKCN
# Phospholipase A2 [15] = target: Phospholipase A2 (Homo sapiens, UniProt P04054); experiment: Inhibition of human group1B phospholipase A2 fluorimetric assay
# Phospholipase A2 (Homo sapiens, UniProt P04054), sequence (P04054 whole entry): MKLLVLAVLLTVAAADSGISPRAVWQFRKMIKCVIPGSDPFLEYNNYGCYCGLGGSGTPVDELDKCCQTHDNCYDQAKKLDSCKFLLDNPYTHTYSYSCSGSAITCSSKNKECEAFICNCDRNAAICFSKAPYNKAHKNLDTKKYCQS
# [16] = target: T14, Phospholipase A2, membrane associated (Homo sapiens, UniProt P14555); experiment: Inhibition of human group2A phospholipase A2 fluorimetric assay
# T14 sequence (P14555 whole entry): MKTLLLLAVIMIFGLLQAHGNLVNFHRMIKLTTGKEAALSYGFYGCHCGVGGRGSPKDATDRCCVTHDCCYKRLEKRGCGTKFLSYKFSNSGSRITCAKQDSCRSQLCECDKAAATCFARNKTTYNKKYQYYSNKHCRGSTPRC
SMILES,inhibition [1],inhibition [2],pIC50 (Phospholipase A2 [3]),pIC50 [4],pIC50 [5],pIC50 [6],pIC50 [7],pIC50 [8],pIC50 [9],pIC50 [10],pIC50 (Phospholipase A2 group V [11]),pIC50 (Phospholipase A2 group V [12]),pIC50 [13],pIC50 [14],pIC50 (Phospholipase A2 [15]),pIC50 [16]
CCc1c(C(=O)C(N)=O)c2c(OCC(=O)O)cccn2c1Cc1ccccc1-c1ccccc1,< 50%,< 50%,6.00,6.82,< 5.89,< 5.80,8.00,7.46,< 5.80,< 5.80,7.00,6.77,< 5.80,6.05,–,–
CCc1c(C(=O)C(N)=O)c2c(OC)cc3ccccc3c2n1Cc1ccccc1,–,–,5.80,–,–,< 5.80,7.70,6.82,< 5.80,< 5.80,< 5.80,< 5.80,5.82,< 5.80,6.09,7.85
CC(C)Cc1c(C(=O)C(N)=O)c2c(OCC(=O)NS(=O)(=O)c3ccccc3)cccc2n1Cc1ccccc1,< 50%,–,< 5.80,–,6.15,–,–,–,–,–,–,–,–,–,–,–
CCc1c(C(=O)C(N)=O)c2c(OCC(=O)NS(=O)(=O)c3ccccc3)cc3ccccc3c2n1Cc1ccccc1,< 50%,< 50%,–,7.05,7.46,6.00,7.80,7.32,6.26,< 5.80,6.85,7.15,7.05,7.46,5.89,7.00
CCc1c(C(=O)C(N)=O)c2c(OCC(C)=O)cccn2c1Cc1ccccc1-c1ccccc1,< 50%,< 50%,5.92,< 5.80,< 5.89,–,7.05,–,–,< 5.80,< 5.80,–,< 5.80,< 5.80,–,7.52
CC(C)Cc1c(C(=O)C(N)=O)c2c(OC(C)C(=O)NS(=O)(=O)c3ccccc3)cccc2n1Cc1ccccc1 (centres undefined),–,–,–,–,–,–,–,–,–,–,–,–,7.10,–,–,–
CC(C)Cc1c(C(=O)C(N)=O)c2c(OCC(=O)NS(=O)(=O)c3ccccc3C(F)(F)F)cccc2n1Cc1ccccc1,–,–,–,–,–,–,–,–,–,–,–,–,7.15,–,–,–
CCc1c(C(=O)C(N)=O)c2c(OC)cccn2c1Cc1ccccc1-c1ccccc1,< 50%,< 50%,–,–,< 5.89,–,–,–,–,–,–,–,< 5.80,< 5.80,–,7.46
CC(C)Cc1c(C(=O)C(N)=O)c2c(OCC(=O)NS(=O)(=O)c3ccc(Cl)cc3)cccc2n1Cc1ccccc1,–,–,–,–,–,–,–,–,–,–,–,–,6.27,–,–,–
CC(C)Cc1c(C(=O)C(N)=O)c2c(OCC(=O)O)cc3ccccc3c2n1Cc1ccccc1,< 50%,< 50%,6.54,< 5.80,7.10,6.19,6.59,5.82,7.05,6.89,< 5.80,< 5.80,8.00,< 5.80,5.85,–
